Assay outcomes from PubChem.
Hits are enriched below; roughly 4.1% of the tested compounds scored in any of these assays.
Cl transport mod – KCC2 (human) Cl- transport modulation. Q9H2X9. KCC2 cells, thallium flux FluoZin-2 fluorescence. B-score of Tl+ flux slope (higher = more flux/activation; lower = inhibition) at 10 µM. actives 2.2% (n = 190,000). AID 1456;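 active means thallium flux slope and its plate-corrected score both differing from the plate sample mean at a set confidence after two filtering rounds, in either direction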;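 further: slope of fluorescence scaled to starting intensity during 10 to 20 s after thallium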
ROMK primary – modulators of human ROMK potassium channel | P48048 | Tet-inducible ROMK, thallium flux fluorescence; actives lie on both sides | B-score at 10 µM | actives 2% (n = 130,000) | AID 1918;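 active means signal ratio slope over the read window, or its plate-corrected B-score, at least 3 SD from the plate mean, either direction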;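 further: B-score of the F/F0 ratio slope over 7 to 12 s after thallium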
Target sequence (P48048 whole entry, looked up): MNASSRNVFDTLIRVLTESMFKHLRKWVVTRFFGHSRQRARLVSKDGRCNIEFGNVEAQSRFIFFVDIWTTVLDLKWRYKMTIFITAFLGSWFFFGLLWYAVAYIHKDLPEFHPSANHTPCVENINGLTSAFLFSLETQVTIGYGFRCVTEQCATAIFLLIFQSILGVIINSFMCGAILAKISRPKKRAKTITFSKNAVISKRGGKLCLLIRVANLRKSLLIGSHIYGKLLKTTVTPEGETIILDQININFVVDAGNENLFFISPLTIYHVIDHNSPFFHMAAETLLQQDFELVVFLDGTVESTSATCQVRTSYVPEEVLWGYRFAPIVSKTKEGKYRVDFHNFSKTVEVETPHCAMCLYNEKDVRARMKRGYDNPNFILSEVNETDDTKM
Autophagy HCS – modulators of autophagy. calls only at 10 µM (by protocol). actives 0.98% (n = 190,000). MEF GFP-LC3 puncta imaging; test concentration mostly 10 µM;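 active means percentage of spot-positive cells more than 3 SD above its plate mean, without a fluorescence outlier flag or 80% toxicity; inconclusive means no clear call, values can overlap the other calls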;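 further: spot-positive cell cutoff set from DMSO-treated cells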
Dynein cargo inh – blocks dynein driven cargo transport along microtubules. 3617.4 mouse cells, GR-EGFP nuclear translocation imaging; test concentration mostly 20 µM; stimulated with dexamethasone, 1 µM; stronger effect = lower value. z-score, hits read low. actives 0.47% (n = 220,000). AID 1381;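 active means plate z-score of nuclear minus cytoplasmic receptor signal below a set negative limit, without overly bright fluorescence or cell loss, cut at about -3.5 in these data, passing the limit was not always enough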;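 further: z-score of nuclear minus cytoplasmic ring GR-EGFP intensity difference per well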
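medium = tetracycline-free induction medium containing charcoal-stripped FBS | also added = 1.0 µM final dexamethasone stimulus | schedule = 48 h induction, 1 h compound, 30 min dex at 37 °C | technique = fixed, Hoechst-stained cells imaged at 10x for EGFP | measure = GR-EGFP nuclear translocation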
DTT redox prof – compounds producing H2O2 with reducing agent – biochemical, NIH compound library profiling, artefact control for MLSCN library redox annotation, primary screen; actives 0.03% (n = 200,000); DTT-dependent redox cycling H2O2, phenol red/HRP absorbance; 100% = 100 µM peroxide control, 0% = buffer; activation, % at 10 µM; AID 878;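 active means activation of at least 50% relative to the plate's high and low controls in the primary single-dose screen; inactive means activation below 50%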;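 further: compound incubated with DTT at 0.8 mM final as the reducing agent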
Dynein inh conf – dynein cargo transport inhibition, confirmation. calls only at 20 µM. 3617.4 GR-EGFP nuclear translocation imaging, dexamethasone-induced. AID 463116. shares compounds with Dynein cargo inh. actives 69% (n = 1,000);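 active means inhibition of receptor movement into the nucleus at or above a set limit in both runs, with normal cell brightness and cell count; inconclusive means limit reached in only one run, brightness and count normal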;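 further: dexamethasone at 1 µM final in well for 30 min; nuclear minus cytoplasmic GR-EGFP mean intensity difference in channel 2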
The depositor's hits bear a star; i = inactive; ? = inconclusive; . = no result given; + = active, no number.

SMILES | Cl transport mod | ROMK primary | Autophagy HCS | Dynein cargo inh | DTT redox prof | Dynein inh conf
CCN(CC)S(=O)(=O)c1ccc(N2CCCC2)c(NC(=O)Cc2ccccc2)c1 | -0.96 | . | . | -0.039 | . | .
O=C(Nc1nc2c(ccc3ccccc32)s1)c1ccco1 | -1.4 | -0.75 | i | 0.4 | -1 | .
CCOC(=O)C(C)Sc1nc2ccccc2c(=O)n1CC (stereo unspecified) | -2.5 | 0.08 | i | -1.5 | 2 | .
COc1ccc(-n2ncc(Cl)c(Cl)c2=O)cc1 | -0.41 | 0.0015 | i | -6.8* | 0 | +
O=C(Nc1ccccc1)C1=C(O)CC(c2ccoc2)CC1=Nc1ccccc1 (stereo unspecified) | 1 | . | i | -4.2* | 1 | i
O=C(CN1C(=O)NC2(CCCc3ccccc32)C1=O)Nc1cccc(S(=O)(=O)N2CCCCC2)c1 (stereo unspecified) | 0.22 | . | i | -0.096 | 0 | .
O=[N+]([O-])c1ccc(-c2ccc(/C=N/Nc3nc(N4CCCCC4)nc(N4CCCCC4)n3)o2)cc1 | 0.63 | -1.2 | + | -7.3 | 0 | i
Clc1nc(CN2CCCCC2)nc2sc3c(c12)CCCC3 | -0.2 | -1.1 | i | -3.7* | -2 | i
Cc1cc(NC(=O)c2coc(=O)c(Br)c2)ccc1C(C)C | -1.4 | . | . | -5.4* | . | +
Cc1nc(-c2nc(-c3c(C(=O)NNC(=O)Nc4cccc(Cl)c4)noc3C)cs2)cs1 | 0.6 | 0.64 | . | 1 | . | .
O=C(NNC(=O)c1ccccc1Br)c1cccc(Cl)c1 | 1.3 | . | i | -0.45 | 2 | .
COc1ccc(C(=O)NC(=S)NNC(=O)c2ccc(NC(=O)C(C)C)cc2)cc1 | 0.2 | . | i | -0.36 | 0 | .
COc1ccccc1NS(=O)(=O)c1cc([N+](=O)[O-])ccc1N/N=C/c1c(C)[nH]c2ccccc12 | 0.29 | -0.96 | i | -4.9 | -1 | i
O=S(=O)(Nc1ccc(N2CCOCC2)cc1)c1ccc2ccccc2c1 | 0.58 | -0.072 | i | 0.48 | 0 | .
CC(C)c1ccccc1NC(=O)CC1(CC(=O)O)CCCC1 | 0.36 | . | . | 0.34 | . | .
O=C1CN(CC(=O)Nc2cccc(Cl)c2Cl)c2ccccc2N1 | -0.17 | -0.82 | i | 0.007 | 0 | .
Cc1cc(NC(=O)CSc2nc3ccccc3c(=O)n2Cc2ccccc2)no1 | . | 1 | i | -0.89 | 0 | .
O=C(/C=C/C=C/c1ccccc1)c1ccco1 | -3.8 | . | . | -4.3* | . | i
CCOc1ccc2noc3c2c1C(=O)c1ccccc1-3 | . | . | i | -7.5* | -5 | +
Cc1cccc(NC(=O)NC(C)C(c2ccccc2)N2CCN(C)CC2)c1 (stereo unspecified) | -0.017 | -0.11 | i | 2.4 | -1 | .
Cc1ccc(-n2c(N)c(-c3nc4ccccc4n3C)sc2=S)cc1 | . | . | i | 10 | 4 | .
CCSc1nc2ccccc2n1CCC(=O)O | -0.57 | . | i | -0.011 | 2 | .
COCCNC(=O)COC(=O)c1ccc(OCC(=O)Nc2ccccc2OC)c(OC)c1 | -0.05 | 0.89 | i | 0.068 | -2 | .
CC(C)(C)c1cc(CN(CCO)CCO)cc(C(C)(C)C)c1O | . | . | i | -5.8* | 6 | +
N/C(=C\C(=O)c1cc(Cl)ccc1O)C(Cl)(Cl)Cl | -0.19 | -1.3 | . | -5* | . | +
SMILES | Cl transport mod | ROMK primary | Autophagy HCS | Dynein cargo inh | DTT redox prof | Dynein inh conf
COc1ccc(NC(=O)Cn2cnc3c(nnn3-c3ccc(C)cc3)c2=O)cc1 | 0.36 | -1.1 | i | -0.44 | -1 | .
CN1CCN(C2=C(Cl)C(=O)N(c3ccc(Cl)c(Cl)c3)C2=O)CC1 | . | -0.47 | i | -4.6* | -3 | ?
O=[N+]([O-])c1c(NCCCO)cc(SCc2ccco2)c2nonc12 | -1.4 | -0.51 | i | -3.5* | 1 | +
CNC(=O)COC(=O)c1ccccc1C(=O)c1ccc(Cl)c([N+](=O)[O-])c1 | -1.2 | -1.5 | i | -4.3* | -2 | +
Cc1occc1-c1nnc(SCC(=O)N2CCc3ccccc32)o1 | 0.87 | . | i | -4* | 2 | i
Cc1ccc(-c2cn3nc(-c4ccccc4)c(-c4ccccc4)nc3n2)cc1 | i | . | . | -4.6 | . | +
COC(=O)c1ccc(C(=O)OC)c(-n2c(=O)c3ccccc3c3ccccc3c2=O)c1 | 0.81 | -0.29 | i | -5.1* | 0 | +
CCOC(=O)C=C(C(=O)OCC)C(=O)OCC | 0.46 | 1 | i | -4.2* | 3 | +
CCOC(=O)c1cc(-c2ccc(/C=C3/C(=O)NC(=O)C(C#N)=C3C)o2)ccc1Cl | . | . | i | -3.6* | 2 | +
N#CC(C(=O)c1ccccc1)=C1SCCS1 | 0.64 | . | . | -0.54 | . | .
Cc1ccc(C2=NN(C(=O)CCC(=O)O)C(c3cccs3)C2)cc1 (stereo unspecified) | -0.56 | -0.039 | . | 0.84 | . | .
COc1cc(/C=C/CN2CCN(Cc3ccc(C)o3)C(CCO)C2)ccc1O (stereo unspecified) | -0.18 | -0.2 | i | -0.48 | 0 | .
O=C1c2cc([N+](=O)[O-])cc3cc([N+](=O)[O-])cc(c23)C(=O)N1c1ccccn1 | -0.71 | -2.6 | i | -3.5* | 0 | i
CCC(=O)c1ccc(OCC(O)CN(C)C2CCCCC2)cc1 (stereo unspecified) | 0.5 | -0.53 | i | -0.079 | 1 | .
CN(C)/C=C(/C(=O)c1ccc(Cl)cc1Cl)S(=O)(=O)c1ccc(Cl)cc1 | . | . | i | -0.62 | 1 | .
CCOC(=O)C(CC)(CCC(=O)O)c1csc(N)n1 (stereo unspecified) | . | 0.52 | i | -0.71 | 0 | .
CCOC(=O)c1c(-c2ccc(C)cc2)csc1NC(=O)/C(C#N)=C/c1ccc(O)c(OC)c1 | 0.43 | . | + | -10 | 0 | i
O=C(COc1ccccc1/C=C1/NC(=O)NC1=O)Nc1ccccc1 | 0.024 | . | i | 0.011 | 0 | .
CN1CCN(NC(=S)NC2CCCCC2)CC1 | -0.47 | . | i | -0.18 | 0 | .
O=C(/C=C/c1cccc([N+](=O)[O-])c1)n1cnc2ccccc21 | -0.21 | -0.78 | i | -5.1* | 0 | +
Fc1ccc(CNc2nc(-c3ccco3)cc(C(F)(F)F)n2)cc1 | . | 1 | i | -4.4* | 0 | i
O=C(/C=C/c1ccc(N2CCCCC2)c([N+](=O)[O-])c1)c1ccc(O)cc1 | -0.58 | 0.35 | i | -3.7* | 0 | +
Cc1nc2ccccn2c1-c1ccnn1S(=O)(=O)c1ccc(F)cc1 | -1.6 | . | . | 0.22 | . | .
Cc1cc(Oc2ccc(-c3ccccc3)cc2)n2ncnc2n1 | -0.59 | -0.17 | i | -4.7* | 0 | +
CN(c1ccc(C(=O)N2CCN(Cc3ccc4c(c3)OCO4)CC2)cc1)S(=O)(=O)c1ccccc1 | . | -1.4 | i | -0.8 | 0 | .
CC(C)C[C@H](N)c1nnc(S(=O)(=O)Cc2cccc(F)c2)o1 | -2.7 | -0.48 | i | -4.9* | 3 | +
CC(C)N(CC(=O)Nc1ccc(Cl)cc1C(F)(F)F)C(=O)CCl | 0.74 | 0.54 | i | -7.1* | 0 | +
COc1cccc(OC)c1C1=NC(C)(C)CO1 | -1.1 | . | . | -0.89 | . | .
